Measurements published in paper PMC7675178 (Journal of medicinal chemistry, 2019).
Residues, ends and D or L forms follow the SMILES beside them. *: point of attachment. Cbz = O=C(OCc1ccccc1)*; Boc = CC(C)(C)OC(=O)*; OBn = c1ccc(CO*)cc1; OtBu = CC(C)(C)O*

Legend:
primary MM cells = assay: Cell viability of primary MM cells; format: cell-based, human; conditions: 48 h; for Cytotoxic effects in primary MM samples, Btz-resistant versus PI-naïve: 10 μM, nine samples, Figure 5B,C
In short: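 Bone-marrow aspirates from patients; CD138+ plasma cells isolated by positive bead selection, purity checked by flow cytometry. Donors were six Btz/Cfz-naïve and eight relapsed on Btz. Plated 20 000 cells/well in IMDM with 10% FBS. Exposed to test compound (50 nM or 10 μM) for 48 h. Percentage viable cells measured by CellTiter-Glo luminescence.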

H727 cells = assay: Cell viability assay; format: cell-based
[1] = system: proteasome chymotrypsin-like (CT-L, β5/β5i) activity; format: biochemical, human; conditions: RPMI8226 cell lysate, Figure 7
In short: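 RPMI 8226 lysate in 20 mM Tris-HCl, 0.5 mM EDTA, 0.035% SDS, pH 8.0, preincubated 1 h with a range of inhibitor concentrations. Suc-LLVY-AMC added at 100 μM final. AMC fluorescence (ex 360/em 460 nm) read each minute for 1 h. Initial slopes normalized to vehicle wells; IC50 from nonlinear regression.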

[2] = In vitro metabolic stability in rat liver homogenates; format: in vitro ADME; conditions: 1 μM, 5, 10 and 20 min, 37 °C, Figure 8B
In short: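 Livers from 8-week-old male Sprague-Dawley rats, PBS-washed and homogenized in five-fold volume PBS (pH 7.4) per gram. Homogenate prewarmed to 37 °C, spiked to 1 μM final, n = 3. Samples taken at 0, 5, 10 and 20 min, quenched in four-fold ice-cold acetonitrile with 0.5 μM chlorpropamide internal standard. Remaining drug quantified by LC-MS/MS (positive-ion SRM).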

[3] = system: Cfz-resistant RPMI8226 cells; assay: Cell viability assay; format: cell-based, human
In short: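 Resistant RPMI8226 subline derived by stepwise Cfz exposure up to 80 nM over ~6 months, kept in 80 nM, then grown Cfz-free ~1 week before assay. Parental and resistant cells in RPMI1640/10% FBS, plated 10 000/well; compounds added 24 h after plating. MTS read after 72 h. IC50 by nonlinear regression; triplicates, or three independent experiments for the reference.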

[4] = biological target: β1i/LMP2 of human 20S immunoproteasome (Homo sapiens, UniProt P28065); assay: Enzyme kinetics assay, β1i/LMP2 activity of purified human 20S immunoproteasome; format: biochemical; conditions: 20S purified immunoproteasome, Figure 7
In short: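 Purified human 20S immunoproteasome in pH 8.0 Tris-HCl buffer (0.5 mM EDTA, 0.035% SDS), incubated 1 h with graded inhibitor concentrations. LMP2 activity measured with Ac-PAL-AMC (100 μM final) by AMC fluorescence (360/460 nm) every minute for 1 h. Linear-regression initial rates normalized to vehicle control; IC50 by nonlinear fit.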

[5] = in vivo; cited from earlier work
β1i subunit = conditions: cited from earlier work
β5 subunit = conditions: cited from earlier work
[6] = 72-h IC50 values, H727 versus H23, Figure 3B

CCCCCCC(=O)N[C@@H](CO)C(=O)N[C@@H](CC(C)C)C(=O)[C@@]1(COCOCCOC)CO1 [UK102]
Cytotoxic effects in primary MM samples, Btz-resistant versus PI-naïve (primary MM cells): similar

CC(C)C[C@@H](C=O)NC(=O)[C@H](CC(C)C)NC(=O)[C@H](CC(C)C)NC(=O)OCc1ccccc1 [MG-132] (Cbz-Leu-Leu-Leu-aldehyde)
Cytotoxicity in H727 cells compared with H23 cells (H727 cells; [6]): comparable cytotoxicity in H727 and H23 cells

CC(C)C[C@H](NC(=O)[C@H](CCc1ccccc1)NC(=O)CN1CCOCC1)C(=O)N[C@@H](Cc1ccccc1)C(=O)N[C@@H](CC(C)C)C(=O)[C@@]1(CO)CO1 [Compound 9, (S)-N-((S)-1-((S)-1-((R)-2-(Hydroxymethyl)oxiran-2-yl)-4-methyl-1-oxopentan-2-ylamino)-1-oxo-3-phenylpropan-2-yl)-4-methyl-2-((S)-2-(2-morpholinoacetamido)-4-phenylbutanamido)-pentanamide]
IC50 against CT-L (β5/β5i) activity compared with Cfz [1]: IC50 values similar to that of Cfz
Metabolic stability compared with Cfz [2]: more stable than Cfz
Improvement in potency as compared to Cfz ([3]; Cfz-resistant RPMI8226 cells, Figure 7): almost three-fold improvement in potency
IC50 against β1i activity compared with Cfz [4]: IC50 values similar to that of Cfz

CCCCCCC(=O)N[C@@H](C)C(=O)N[C@@H](CC(C)C)C(=O)[C@@]1(CO)CO1 [Compound 5, N-((S)-1-((S)-1-((R)-2-(Hydroxymethyl)oxiran-2-yl)-4-methyl-1-oxopentan-2-ylamino)-1-oxopropan-2-yl)heptanamide]
Cytotoxic activity in cancer cell lines relative to UK101 (H727 cells; H23, H727 and Cfz-resistant RPMI8226 cells, MTS, Figure 6B): considerably improved the cytotoxic activity

CC(C)C[C@H](NC(=O)[C@H](Cc1ccccc1)NC(=O)c1cnccn1)B(O)O [Btz, bortezomib]
Cytotoxicity in H727 cells compared with H23 cells (H727 cells; human, 72 h): comparable cytotoxicity in H727 and H23 cells

CC(C)C[C@H](NC(=O)[C@H](CCc1ccccc1)NC(=O)CN1CCOCC1)C(=O)N[C@@H](Cc1ccccc1)C(=O)N[C@@H](CC(C)C)C(=O)[C@@]1(COS(C)(=O)=O)CO1 [Compound 12, ((S)-2-((4S,7S,10S,13S)-10-Benzyl-7-isobutyl-15-methyl-1-morpholino-2,5,8, 11-tetraoxo-4-phenethyl-3,6,9, 12-tetraazahexadecanecarbonyl)oxiran-2-yl)methylmethane-sulfonate]
IC50 against CT-L (β5/β5i) activity compared with Cfz [1]: IC50 values similar to that of Cfz
IC50 against β1i activity compared with Cfz [4]: IC50 values similar to that of Cfz
Potency against H727 cells compared with Cfz (H727 cells; Cfz-resistant H727 cells, Figure 7): less potent than Cfz

CC(C)C[C@H](NC(=O)[C@H](CCc1ccccc1)NC(=O)CN1CCOCC1)C(=O)N[C@@H](Cc1ccccc1)C(=O)N[C@@H](CC(C)C)C(=O)[C@@]1(C)CO1 [Cfz, carfilzomib]
Plasma half-lives [5]: less than 1 h
Sensitivity of primary MM samples, Btz-relapsed versus PI-naïve patients (primary MM cells; 50 nM, 14 donors, Figure 5A): tended to be less responsive to Cfz
Increase in IC50 values in Cfz-resistant RPMI8226 cells ([3]; versus parental RPMI8226, 72 h MTS, Figure 4A): greater than 35 fold

CC(C)(C)OC(=O)N[C@@H](CC(=O)OCc1ccccc1)C(=O)N[C@@H](CCCCNC(=O)OCc1ccccc1)C(=O)OC(C)(C)C [reversin 121] (Boc-Asp(OBn)-Lys(Cbz)-OtBu)
Restoration of Cfz sensitivity by P-gp inhibitor ([3]; Cfz-resistant RPMI8226, Supporting Information S2): almost completely restored Cfz sensitivity

CC(=O)N[C@@H](CSC(=O)[C@]1([C@@H](O)C(C)C)NC(=O)[C@H](C)[C@@H]1O)C(=O)O [lactacystin]
Cytotoxicity in H727 cells compared with H23 cells (H727 cells; [6]): not as effective in H727 cells as in H23 cells

CCCCCCC(=O)N[C@@H](C)C(=O)N[C@@H](CC(C)C)C(=O)[C@@]1(CO[Si](C)(C)C(C)(C)C)CO1 [UK101]
Inhibition of β1i subunit, concentration range (β1i subunit): nanomolar concentration ranges
Cytotoxic effects in primary MM samples, Btz-resistant versus PI-naïve (primary MM cells): similar
Inhibition of β5 subunit (CT-L activity), concentration range (β5 subunit): micromolar concentration ranges
